Data: ChEMBL document CHEMBL4689842, “EUbOPEN Chemogenomics Library wave 1” (2021)

Tested on: HEK-293T
Assay: Multiplex assay against HEK293T;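 on Population Tubulin-Different-Phenotype (%): share of the cells with healthy nuclei that show this phenotype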
Format: toxicity, cell-based
Settings: human
How it was run: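 Imaging took place on a CQ1 microscope at 37°C and 5% CO2 once compound had been added to live cells stained at seeding with Hoechst33342, BioTracker Green Microtubule Cytoskeleton Dye, MitoTracker Red and Annexin V Alexa Fluor 680. CellPathfinder machine-learning gating classed cells as Hoechst high-intensity objects or normal cells, classed normal cells as having healthy, pyknosed or fragmented nuclei, and classed pyknosed cells as mitotic or apoptotic. Tubulin, mitochondrial-mass and membrane-permeability phenotypes are per cents of the healthy-nucleus cells.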

[1] = 12 h, 1 µM, compound concentration 1 uM, replicate 1
[2] = 12 h, 1 µM, compound concentration 1 uM, replicate 2
[3] = 12 h, 10 µM, compound concentration 10 uM, replicate 1
[4] = 12 h, 10 µM, compound concentration 10 uM, replicate 2
[5] = 24 h, 1 µM, compound concentration 1 uM, replicate 1
[6] = 24 h, 1 µM, compound concentration 1 uM, replicate 2
[7] = 24 h, 10 µM, compound concentration 10 uM, replicate 1
[8] = 24 h, 10 µM, compound concentration 10 uM, replicate 2
[9] = 48 h, 1 µM, compound concentration 1 uM, replicate 1
[10] = 48 h, 1 µM, compound concentration 1 uM, replicate 2
[11] = 48 h, 10 µM, compound concentration 10 uM, replicate 1
[12] = 48 h, 10 µM, compound concentration 10 uM, replicate 2

How did the “Population Apoptotic (%)” value [1] turn out when `COc1cc(Nc2nccc(-c3cnn4nc(OC)ccc34)n2)cc(C(F)(F)F)c1` was run?
Its value is 47%.

What about the “Population Fragmented Nuclei (%)” value [1] of the same compound?
Its value is 16%.

And the “Population Healthy Nuclei (%)” value [1]?
Its value is 19%.

And the “Population Hoechst High Intensity Objects (%)” value [1]?
The value was 13%.

What about the “Population Membrane Permeable-Phenotype (%)” value [1] of the same compound?
The value was 2%.

And the “Population Mitochondria Different-Phenotype (%)” value [1]?
The value was 77%.

And the “Population Mitotic Cells (%)” value [1]?
The value was 52%.

What about the “Population Normal (%)” value [1] of the same compound?
Its value is 86%.

What about the “Population Pyknosed Nuclei (%)” value [1] of the same compound?
Its value is 64%.

What about the “Population Tubulin-Different-Phenotype (%)” value [1] of the same compound?
The value was 30%.

What about the “Total Cell Count” value [1] of the same compound?
Its value is 214.

And the “Population Apoptotic (%)” value [2]?
Its value is 7%.

What about the “Population Fragmented Nuclei (%)” value [2] of the same compound?
Its value is 6%.

And the “Population Healthy Nuclei (%)” value [2]?
The value was 44%.

And the “Population Hoechst High Intensity Objects (%)” value [2]?
Its value is 1%.

What about the “Population Membrane Permeable-Phenotype (%)” value [2] of the same compound?
Its value is 11%.

What about the “Population Mitochondria Different-Phenotype (%)” value [2] of the same compound?
Its value is 14%.

What about the “Population Mitotic Cells (%)” value [2] of the same compound?
Its value is 92%.

And the “Population Normal (%)” value [2]?
Its value is 98%.

What about the “Population Pyknosed Nuclei (%)” value [2] of the same compound?
Its value is 48%.

What about the “Population Tubulin-Different-Phenotype (%)” value [2] of the same compound?
Its value is 17%.

What about the “Total Cell Count” value [2] of the same compound?
Its value is 192.

What about the “Population Apoptotic (%)” value [3] of the same compound?
Its value is 68%.

And the “Population Fragmented Nuclei (%)” value [3]?
The value was 33%.

And the “Population Healthy Nuclei (%)” value [3]?
Its value is 21%.

And the “Population Hoechst High Intensity Objects (%)” value [3]?
The value was 24%.

What about the “Population Membrane Permeable-Phenotype (%)” value [3] of the same compound?
Its value is 7%.

What about the “Population Mitochondria Different-Phenotype (%)” value [3] of the same compound?
The value was 86%.

What about the “Population Mitotic Cells (%)” value [3] of the same compound?
Its value is 31%.

And the “Population Normal (%)” value [3]?
The value was 75%.

What about the “Population Pyknosed Nuclei (%)” value [3] of the same compound?
The value was 44%.

And the “Population Tubulin-Different-Phenotype (%)” value [3]?
The value was 36%.

What about the “Total Cell Count” value [3] of the same compound?
Its value is 317.

What about the “Population Apoptotic (%)” value [4] of the same compound?
The value was 21%.

What about the “Population Fragmented Nuclei (%)” value [4] of the same compound?
Its value is 6%.

And the “Population Healthy Nuclei (%)” value [4]?
Its value is 34%.

What about the “Population Hoechst High Intensity Objects (%)” value [4] of the same compound?
The value was 11%.

What about the “Population Membrane Permeable-Phenotype (%)” value [4] of the same compound?
The value was 4%.

And the “Population Mitochondria Different-Phenotype (%)” value [4]?
Its value is 37%.

And the “Population Mitotic Cells (%)” value [4]?
Its value is 78%.

What about the “Population Normal (%)” value [4] of the same compound?
Its value is 88%.

And the “Population Pyknosed Nuclei (%)” value [4]?
Its value is 59%.

What about the “Population Tubulin-Different-Phenotype (%)” value [4] of the same compound?
Its value is 33%.

And the “Total Cell Count” value [4]?
The value was 275.

And the “Population Apoptotic (%)” value [5]?
The value was 47%.

And the “Population Fragmented Nuclei (%)” value [5]?
The value was 16%.

What about the “Population Healthy Nuclei (%)” value [5] of the same compound?
Its value is 22%.

What about the “Population Hoechst High Intensity Objects (%)” value [5] of the same compound?
The value was 20%.

What about the “Population Membrane Permeable-Phenotype (%)” value [5] of the same compound?
The value was 2%.

And the “Population Mitochondria Different-Phenotype (%)” value [5]?
Its value is 76%.

And the “Population Mitotic Cells (%)” value [5]?
The value was 52%.

What about the “Population Normal (%)” value [5] of the same compound?
Its value is 79%.

And the “Population Pyknosed Nuclei (%)” value [5]?
The value was 61%.

And the “Population Tubulin-Different-Phenotype (%)” value [5]?
Its value is 35%.

And the “Total Cell Count” value [5]?
Its value is 221.

And the “Population Apoptotic (%)” value [6]?
The value was 8%.

And the “Population Fragmented Nuclei (%)” value [6]?
The value was 6%.

What about the “Population Healthy Nuclei (%)” value [6] of the same compound?
The value was 65%.

And the “Population Hoechst High Intensity Objects (%)” value [6]?
The value was 3%.

And the “Population Membrane Permeable-Phenotype (%)” value [6]?
Its value is 9%.

What about the “Population Mitochondria Different-Phenotype (%)” value [6] of the same compound?
The value was 11%.

What about the “Population Mitotic Cells (%)” value [6] of the same compound?
The value was 91%.

And the “Population Normal (%)” value [6]?
Its value is 96%.

And the “Population Pyknosed Nuclei (%)” value [6]?
Its value is 27%.

And the “Population Tubulin-Different-Phenotype (%)” value [6]?
Its value is 17%.

What about the “Total Cell Count” value [6] of the same compound?
Its value is 252.

What about the “Population Apoptotic (%)” value [7] of the same compound?
The value was 75%.

And the “Population Fragmented Nuclei (%)” value [7]?
The value was 33%.

What about the “Population Healthy Nuclei (%)” value [7] of the same compound?
Its value is 20%.

What about the “Population Hoechst High Intensity Objects (%)” value [7] of the same compound?
The value was 23%.

And the “Population Membrane Permeable-Phenotype (%)” value [7]?
Its value is 1%.

And the “Population Mitochondria Different-Phenotype (%)” value [7]?
The value was 84%.

What about the “Population Mitotic Cells (%)” value [7] of the same compound?
The value was 24%.

And the “Population Normal (%)” value [7]?
Its value is 76%.

And the “Population Pyknosed Nuclei (%)” value [7]?
The value was 46%.

What about the “Population Tubulin-Different-Phenotype (%)” value [7] of the same compound?
Its value is 39%.

And the “Total Cell Count” value [7]?
The value was 330.

And the “Population Apoptotic (%)” value [8]?
The value was 23%.

What about the “Population Fragmented Nuclei (%)” value [8] of the same compound?
Its value is 7%.

And the “Population Healthy Nuclei (%)” value [8]?
Its value is 55%.

And the “Population Hoechst High Intensity Objects (%)” value [8]?
The value was 13%.

And the “Population Membrane Permeable-Phenotype (%)” value [8]?
Its value is 4%.

What about the “Population Mitochondria Different-Phenotype (%)” value [8] of the same compound?
The value was 45%.

What about the “Population Mitotic Cells (%)” value [8] of the same compound?
The value was 76%.

And the “Population Normal (%)” value [8]?
Its value is 86%.

And the “Population Pyknosed Nuclei (%)” value [8]?
The value was 36%.

What about the “Population Tubulin-Different-Phenotype (%)” value [8] of the same compound?
The value was 42%.

And the “Total Cell Count” value [8]?
Its value is 293.

What about the “Population Apoptotic (%)” value [9] of the same compound?
The value was 62%.

What about the “Population Fragmented Nuclei (%)” value [9] of the same compound?
Its value is 18%.

And the “Population Healthy Nuclei (%)” value [9]?
Its value is 25%.

And the “Population Hoechst High Intensity Objects (%)” value [9]?
Its value is 21%.

What about the “Population Membrane Permeable-Phenotype (%)” value [9] of the same compound?
Its value is 2%.

What about the “Population Mitochondria Different-Phenotype (%)” value [9] of the same compound?
Its value is 41%.

And the “Population Mitotic Cells (%)” value [9]?
The value was 37%.

And the “Population Normal (%)” value [9]?
The value was 78%.

And the “Population Pyknosed Nuclei (%)” value [9]?
Its value is 56%.

And the “Population Tubulin-Different-Phenotype (%)” value [9]?
Its value is 18%.

What about the “Total Cell Count” value [9] of the same compound?
The value was 219.

What about the “Population Apoptotic (%)” value [10] of the same compound?
Its value is 4%.

And the “Population Fragmented Nuclei (%)” value [10]?
Its value is 5%.

And the “Population Healthy Nuclei (%)” value [10]?
The value was 83%.

And the “Population Hoechst High Intensity Objects (%)” value [10]?
Its value is 3%.

What about the “Population Membrane Permeable-Phenotype (%)” value [10] of the same compound?
Its value is 5%.

And the “Population Mitochondria Different-Phenotype (%)” value [10]?
Its value is 6%.

What about the “Population Mitotic Cells (%)” value [10] of the same compound?
Its value is 95%.

What about the “Population Normal (%)” value [10] of the same compound?
Its value is 96%.

And the “Population Pyknosed Nuclei (%)” value [10]?
Its value is 10%.

What about the “Total Cell Count” value [10] of the same compound?
Its value is 465.

And the “Population Apoptotic (%)” value [11]?
Its value is 74%.

And the “Population Fragmented Nuclei (%)” value [11]?
Its value is 39%.

What about the “Population Healthy Nuclei (%)” value [11] of the same compound?
The value was 24%.

And the “Population Hoechst High Intensity Objects (%)” value [11]?
The value was 25%.

And the “Population Membrane Permeable-Phenotype (%)” value [11]?
The value was 0%.

And the “Population Mitochondria Different-Phenotype (%)” value [11]?
Its value is 86%.

And the “Population Mitotic Cells (%)” value [11]?
The value was 25%.

And the “Population Normal (%)” value [11]?
The value was 74%.

What about the “Population Pyknosed Nuclei (%)” value [11] of the same compound?
The value was 36%.

And the “Population Tubulin-Different-Phenotype (%)” value [11]?
Its value is 56%.

And the “Total Cell Count” value [11]?
Its value is 331.

And the “Population Apoptotic (%)” value [12]?
The value was 42%.

What about the “Population Fragmented Nuclei (%)” value [12] of the same compound?
The value was 7%.

What about the “Population Healthy Nuclei (%)” value [12] of the same compound?
Its value is 63%.

What about the “Population Hoechst High Intensity Objects (%)” value [12] of the same compound?
The value was 9%.

What about the “Population Membrane Permeable-Phenotype (%)” value [12] of the same compound?
The value was 2%.

What about the “Population Mitochondria Different-Phenotype (%)” value [12] of the same compound?
Its value is 35%.

What about the “Population Mitotic Cells (%)” value [12] of the same compound?
Its value is 57%.

What about the “Population Normal (%)” value [12] of the same compound?
Its value is 90%.

What about the “Population Pyknosed Nuclei (%)” value [12] of the same compound?
Its value is 28%.

And the “Population Tubulin-Different-Phenotype (%)” value [12]?
Its value is 39%.

What about the “Total Cell Count” value [12] of the same compound?
Its value is 297.
